The values below come from ChEMBL document CHEMBL2146414, “Lignan derivatives from Krameria lappacea roots inhibit acute inflammation in vivo and pro-inflammatory mediators in vitro” (J Nat Prod, 2011).

As usually defined, the IC50 is the concentration needed to halve the response being measured.

Active and inactive are the calls of the source. No cut-off for these calls is given here. Bounds are passed on as bounds.

One assay deals with T1, Prostaglandin E synthase (Homo sapiens, UniProt O14684).
T1 sequence (O14684 whole entry): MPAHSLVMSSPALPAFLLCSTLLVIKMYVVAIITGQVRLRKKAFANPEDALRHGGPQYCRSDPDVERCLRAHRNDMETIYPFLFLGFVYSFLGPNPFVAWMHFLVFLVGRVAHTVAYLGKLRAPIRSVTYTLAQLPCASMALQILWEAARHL
The assay can be described thus: Inhibition of mPGES1 in IL-1beta treated human A549 cell microsomal membrane assessed as inhibition of PGE2 formation incubated for 15 mins before addition of PGH2 by RP-HPLC method. It is filed as microsomes, Microsome.

The target of assay [1] is T2, Polyunsaturated fatty acid 5-lipoxygenase (Homo sapiens, UniProt P09917).
T2 sequence (P09917 whole entry): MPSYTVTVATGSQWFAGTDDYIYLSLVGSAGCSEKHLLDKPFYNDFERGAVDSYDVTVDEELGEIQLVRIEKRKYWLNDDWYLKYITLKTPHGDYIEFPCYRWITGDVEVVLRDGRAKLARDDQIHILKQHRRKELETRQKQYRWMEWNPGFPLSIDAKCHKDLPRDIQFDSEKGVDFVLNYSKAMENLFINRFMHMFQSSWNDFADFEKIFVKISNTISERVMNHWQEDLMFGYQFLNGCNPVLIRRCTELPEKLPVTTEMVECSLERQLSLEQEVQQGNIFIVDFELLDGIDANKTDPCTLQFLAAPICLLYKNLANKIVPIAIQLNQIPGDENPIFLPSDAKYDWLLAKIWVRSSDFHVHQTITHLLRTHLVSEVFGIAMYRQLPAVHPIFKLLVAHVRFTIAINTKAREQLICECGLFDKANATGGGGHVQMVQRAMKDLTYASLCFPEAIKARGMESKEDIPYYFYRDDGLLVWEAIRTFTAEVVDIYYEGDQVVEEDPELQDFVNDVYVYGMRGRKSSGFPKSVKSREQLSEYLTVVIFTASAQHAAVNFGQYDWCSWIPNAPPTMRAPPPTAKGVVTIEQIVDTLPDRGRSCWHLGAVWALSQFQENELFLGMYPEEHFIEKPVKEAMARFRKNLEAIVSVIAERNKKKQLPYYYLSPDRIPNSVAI
The assay can be described thus: Inhibition of 5-lipoxygenase in human neutrophils assessed as inhibition of LTB4 production. In a few lines:
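Stimulated human neutrophilic granulocytes; 5-LO-mediated LTB4 formation measured; samples dissolved in ethanol. IC50 from at least three concentrations, duplicates, at least three independent experiments, by nonlinear regression.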

In assay [2] the target is T3, Prostaglandin G/H synthase 2 (Ovis aries, UniProt P79208).
T3 sequence (P79208 whole entry): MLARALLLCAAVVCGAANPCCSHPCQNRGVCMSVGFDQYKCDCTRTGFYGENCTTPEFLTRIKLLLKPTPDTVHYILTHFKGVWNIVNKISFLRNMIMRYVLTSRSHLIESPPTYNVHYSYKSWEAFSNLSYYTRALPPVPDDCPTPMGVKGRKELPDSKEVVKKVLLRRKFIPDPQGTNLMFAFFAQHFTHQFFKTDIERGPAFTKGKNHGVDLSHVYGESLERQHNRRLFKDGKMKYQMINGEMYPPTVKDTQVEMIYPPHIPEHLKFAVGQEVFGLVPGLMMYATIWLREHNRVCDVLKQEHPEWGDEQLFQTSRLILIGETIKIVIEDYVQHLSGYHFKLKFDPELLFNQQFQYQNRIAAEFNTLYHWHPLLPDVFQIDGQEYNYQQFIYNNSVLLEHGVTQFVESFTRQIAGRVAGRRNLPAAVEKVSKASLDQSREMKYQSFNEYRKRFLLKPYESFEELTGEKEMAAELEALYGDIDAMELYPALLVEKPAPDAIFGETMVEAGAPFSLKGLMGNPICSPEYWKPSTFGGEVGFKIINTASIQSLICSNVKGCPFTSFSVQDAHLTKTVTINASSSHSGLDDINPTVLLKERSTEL
Nature of the assay: Inhibition of sheep placental COX2 assessed as PGE2 production by enzyme immunoassay.

Assay [3] relates to Mus musculus. The assay can be described thus: Antiinflammatory activity in CD1 mouse ear dermatitis model assessed as inhibition of Croton oil-induced ear edema at 0.10 umol administered topically per cm'2 of ear measured after induction of dermatitis relative to untreated control. It is filed as functional. In a few lines:
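Male CD-1 mice (28–32 g), anesthetized with ketamine 145 mg/kg i.p.; right ear (about 1 cm2) given 80 μg croton oil in 15 μL acetone, with test substance co-applied in acetone; left ear left untreated. Controls received irritant only. 6 mm punches taken from both ears; edema = weight difference treated minus untreated; % inhibition vs controls. ID50 by graphic interpolation of log dose–effect curves; ANOVA with Dunnett's test.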

Assay [4] is described as follows: Inhibition of NFkappaB activity transfected in HEK293 cells pretreated for 1 hr before 6 hrs of LPS challenge by luciferase reporter gene assay. The conditions noted are these: Homo sapiens. For orientation: A reporter such as luciferase makes a cellular process visible.
Assay [5] addresses T4, Peroxisome proliferator-activated receptor alpha (Homo sapiens) (UniProt Q07869).
T4 sequence (whole entry): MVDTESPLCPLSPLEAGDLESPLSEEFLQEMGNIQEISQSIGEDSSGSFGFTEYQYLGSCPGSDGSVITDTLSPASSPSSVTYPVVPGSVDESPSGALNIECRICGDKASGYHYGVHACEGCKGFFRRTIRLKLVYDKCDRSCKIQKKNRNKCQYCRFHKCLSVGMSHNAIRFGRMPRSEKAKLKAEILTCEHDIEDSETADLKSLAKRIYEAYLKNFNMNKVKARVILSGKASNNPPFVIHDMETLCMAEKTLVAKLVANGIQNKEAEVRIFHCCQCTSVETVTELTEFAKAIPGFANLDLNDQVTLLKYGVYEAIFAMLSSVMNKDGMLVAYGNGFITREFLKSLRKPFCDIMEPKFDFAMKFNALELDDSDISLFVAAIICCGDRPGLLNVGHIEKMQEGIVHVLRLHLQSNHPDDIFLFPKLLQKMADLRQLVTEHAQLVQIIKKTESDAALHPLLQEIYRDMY
Nature of the assay: Activation of PPARalpha transfected in HEK293 cells at 10 uM after 18 hrs by firefly luciferase reporter gene-based luminescence assay. It is filed as cell-based.

Assay [6] has as its system Mus musculus. The assay can be described thus: Antiinflammatory activity in CD1 mouse ear dermatitis model assessed as inhibition of Croton oil-induced ear edema administered topically per cm'2 of ear measured after induction of dermatitis relative to untreated control. It is filed as functional.

For the molecule `C/C=C/c1ccc2c(c1)[C@@H](C)[C@H](c1ccc(O)cc1)O2`, the half-inhibitory concentration (IC50) was 19.5 µM at Prostaglandin E synthase, 18.4 µM in assay [1], more than 50 µM in assay [2] and more than 20 µM in assay [4]. In addition, the “inhibition (INH)” value in the assay on Mus musculus [3] is listed as 25%. The outcome in assay [5] was inactive.
As for `C[C@@H]1[C@H](C)[C@@H](c2ccc(O)cc2)O[C@@H]1c1ccc(O)cc1`, the IC50 (on Prostaglandin E synthase; in assay [1]; in assay [2]) was more than 50 µM throughout. Besides, in the assay on Mus musculus [6], the ID50 is 0.46 umol/cm2. For the same molecule, the “inhibition (INH)” value in the assay with Mus musculus [3] amounted to 19%. Also, the outcome in assay [5] was inactive.
As to `C[C@@H]1[C@H](C)[C@@H](c2ccc(O)cc2)O[C@H]1c1ccc(O)cc1`, the IC50 at Prostaglandin E synthase was more than 50 µM; in assay [1] it was more than 50 µM; in assay [2], more than 50 µM; in assay [4], more than 20 µM. For the same molecule, the ID50 in the assay with Mus musculus [6] was found to be 0.36 umol/cm2. For the same molecule, the “inhibition (INH)” value in the assay with Mus musculus [3] is reported as 14%. Moreover, the outcome in assay [5] was inactive.
As to `C/C=C/c1ccc2oc(-c3ccc(O)cc3)c(C)c2c1` [RATANIAPHENOL II], the results for the IC50 (on Prostaglandin E synthase; in assay [1]; in assay [2]) were 11 µM, more than 50 µM and 1.7 µM, respectively. In addition, the ID50 in the assay on Mus musculus [6] turned out to be 0.4 umol/cm2. Besides, the “inhibition (INH)” value in the assay with Mus musculus [3] is 13%. The result in assay [5] was inactive.
Turning to `COc1ccc(-c2cc3cc(CCCO)ccc3o2)c(O)c1`, the IC50 on Prostaglandin E synthase is 42 µM; in assay [1], 27.2 µM; in assay [2] it was more than 50 µM; in assay [4], 5.9 µM. The ID50 in the assay on Mus musculus [6] is 0.36 umol/cm2. Also, the “inhibition (INH)” value in the assay with Mus musculus [3] was 25%. Moreover, in assay [5], the outcome was inactive.
With `C/C=C/c1ccc2c(c1)[C@H](CO)[C@@H](c1ccc(O)cc1)O2`, the results for the 50% inhibitory concentration (IC50) (at Prostaglandin E synthase; in assay [1]; in assay [2]) were 39.5 µM, more than 50 µM and more than 50 µM, respectively. Further, the ID50 in the assay with Mus musculus [6] amounted to 0.42 umol/cm2. Also, the “inhibition (INH)” value in the assay on Mus musculus [3] is recorded as 17%. Moreover, the outcome in assay [5] was inactive.
For `C/C=C/c1ccc2oc(-c3ccc(O)cc3O)cc2c1`, the half-maximal inhibitory concentration (IC50) was 7.4 µM on Prostaglandin E synthase, more than 50 µM in assay [1] and 7.1 µM in assay [2]. Also, the ID50 in the assay with Mus musculus [6] is listed as 0.6 umol/cm2. The “inhibition (INH)” value in the assay with Mus musculus [3] is recorded as 15%. The result in assay [5] was inactive.
`COc1cc(O)ccc1-c1cc2cc(CCCO)ccc2o1`: the concentration for half-maximal inhibition (IC50) on Prostaglandin E synthase was more than 50 µM; in assay [1] it was 41.4 µM; in assay [2], more than 50 µM. For the same molecule, the ID50 in the assay with Mus musculus [6] came out at 0.45 umol/cm2. For the same molecule, the “inhibition (INH)” value in the assay with Mus musculus [3] was determined as 13%. Besides, in assay [5], the result was inactive.
Take `C/C=C/c1ccc2oc(-c3ccc(O)cc3)cc2c1`: the IC50 at Prostaglandin E synthase is 5.3 µM; in assay [1], more than 50 µM; in assay [2], 2 µM; in assay [4] it was 1.4 µM. For the same molecule, the ID50 with Mus musculus [6] was determined as 0.44 umol/cm2. Besides, in the assay on Mus musculus [3], the “inhibition (INH)” value was 14%. Further, the outcome in assay [5] was inactive.
In the case of `C/C=C/c1ccc2oc(-c3ccc(O)cc3OC)cc2c1` [RATANIAPHENOL III], the IC50 on Prostaglandin E synthase is 13.5 µM; in assay [1], more than 50 µM; in assay [2], 7.6 µM; in assay [4], more than 20 µM. Also, the ID50 in the assay with Mus musculus [6] amounted to 0.48 umol/cm2. Also, the “inhibition (INH)” value in the assay on Mus musculus [3] turned out to be 12%. Besides, the result in assay [5] was inactive.
Consider `C/C=C/c1ccc2oc(-c3ccc(OC)cc3O)cc2c1` [RATANIAPHENOL I], for which the IC50 at Prostaglandin E synthase is 13 µM; in assay [1], more than 50 µM; in assay [2], more than 50 µM; in assay [4], 14.7 µM. In the assay with Mus musculus [6], the ID50 was 0.57 umol/cm2. In the assay on Mus musculus [3], the “inhibition (INH)” value is 9%. Further, the result in assay [5] was inactive.
